Data set [1] deals with NCI-H929. The data set can be described thus: Antiproliferative activity against human NCI-H929 cells after 72 hrs by WST-1 assay. Format: functional. The following applies: NCI-H929, 72 h. An outline of the steps: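 NCI-H929 myeloma cells (RPMI-1640, 10% FBS, 0.05 mM 2-mercaptoethanol) seeded at 30% confluency and dosed the next day. After 72 h, WST-1 reagent added and absorbance at 450 nm read. IC50 from nonlinear log(inhibitor) versus response fit.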
(Formazan colour is commonly taken as a measure of viable cells.)

Data set [2] is described as follows: Toxicity in CB-17/IcrCri SCID mouse xenografted with human TMD8 cells assessed as adverse effect at 50 mg/kg, ip qd for 14 days. Particulars: in vivo, 336 h. The class given is organism-based. An outline of the steps:
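TMD8 subcutaneous xenografts in female CB-17/IcrCri-scid mice dosed i.p. at 50 mg/kg daily for 14 days in 20% PEG 400 / 3% Tween 80 in PBS, starting at about 150 mm3 tumours. Animals observed daily for signs of morbidity or mortality.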
For orientation: Xenograft models place foreign cells or tissue in a host animal.

The nature of data set [3]: Toxicity in CB-17/IcrCri SCID mouse xenografted with human TMD8 cells assessed as change in body weight at 50 mg/kg, ip qd for 14 days measured twice weekly during compound dosing. The class given is organism-based. Particulars: in vivo, 336 h.
Data set [4] concerns TMD8. The data set can be described thus: Antitumor activity against human TMD8 cells xenografted in CB-17/IcrCri SCID mouse assessed as tumor growth inhibition at 50 mg/kg, ip qd for 14 days measured during compound dosing. Format: functional, organism-based. An outline of the steps:
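Female CB-17/IcrCri-scid mice carried subcutaneous TMD8 tumours in the right flank. Dosing began at about 150 mm3 mean tumour volume: 50 mg/kg i.p. once daily for 14 days in 20% PEG 400 / 3% Tween 80 in PBS, with DMSO as control. Calipers twice weekly; volume = length x width² x 0.5. Mean ± SE, n = 6.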

Data set [5] concerns the target T1, Protein cereblon/Bromodomain-containing protein 4 (Homo sapiens, UniProt O60885+Q96SW2). The data set can be described thus: Induction of CRBN-mediated BRD4 degradation in human 22RV1 cells in presence of proteasome inhibitor bortezomib by immunoblotting analysis. The class given is cell-based. Background: In western blotting, separated proteins are transferred to a membrane and probed.

For data set [6], the target named is Protein cereblon/Zinc finger protein Aiolos (Homo sapiens) (UniProt Q96SW2+Q9UKT9). Description: Induction of CRBN ubiquitin ligase-mediated IKZF3 degradation in human U266 cells up to 10 uM measured after 12 hrs by immunoblotting analysis.
Data set [7] has as its target T1, Protein cereblon/Bromodomain-containing protein 4. The data set can be described thus: Induction of CRBN-mediated BRD4 degradation in human 22RV1 cells in presence of neddylation inhibitor MLN4924 by immunoblotting analysis. Format: cell-based.
Data set [8] concerns the target Bromodomain-containing protein 4 (Homo sapiens) (UniProt O60885). Description: Induction of BRD4 degradation in CRBN knockdown human 22RV1 cells by immunoblotting analysis. An outline of the steps:
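22Rv1 cells transfected with CRBN siRNA or negative-control siRNA using RNAiMAX. After 48 h, degrader added for 12 h. Lysates in HEPES/Triton X-100 buffer with protease inhibitor, then SDS-PAGE and immunoblot.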

Data set [9] has as its target Protein cereblon/Bromodomain-containing protein 2 (Homo sapiens) (UniProt P25440+Q96SW2). The data set can be described thus: Induction of CRBN-mediated BRD2 degradation in human 22RV1 cells up to 1000 nM measured after 24 hrs by immunoblotting analysis. Format: cell-based. An outline of the steps:
(§1)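 22Rv1 prostate cancer cells (RPMI-1640, 10% FBS) given a 24 h dose titration. Lysates in HEPES/Triton X-100 buffer with protease inhibitor, then SDS-PAGE, nitrocellulose transfer and immunoblot.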

Data set [10] deals with T1, Protein cereblon/Bromodomain-containing protein 4. The data set can be described thus: Induction of CRBN-mediated BRD4 degradation in human 22RV1 cells measured after 24 hrs by immunoblotting analysis. The class given is cell-based.
For data set [11] the target is unchanged. The data set can be described thus: Induction of CRBN-mediated BRD4 degradation in human 22RV1 cells in presence of TD-106 by immunoblotting analysis. Format: cell-based.
Data set [12] has as its target Protein cereblon/Bromodomain-containing protein 3 (Homo sapiens) (UniProt Q15059+Q96SW2). Description: Induction of CRBN-mediated BRD3 degradation in human 22RV1 cells up to 1000 nM measured after 24 hrs by immunoblotting analysis. Format: cell-based. An outline of the steps:
as §1

The target in data set [13] is T1, Protein cereblon/Bromodomain-containing protein 4. Description: Induction of Xpress-tagged CRBN (unknown origin)/FALG-tagged BRD4 (unknown origin) protein-protein interaction by immunoblotting analysis. The class given is protein assay. An outline of the steps: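 Cells co-transfected with Xpress-CRBN and FLAG-BRD4 using X-tremeGENE HP. Lysates incubated with anti-FLAG magnetic beads, 4 °C for 3 h. Beads washed in lysis buffer and 500 mM NaCl wash buffer, eluted in SDS sample buffer, and immunoblotted.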

Data set [14] concerns CWR22R. Description: Antiproliferative activity against human 22Rv1 cells after 72 hrs by CelTiter-Glo reagent-based luminescence assay. The class given is functional. The following applies: 22Rv1, 72 h. An outline of the steps:
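22Rv1 cells, 15,000 per well, exposed to compound at indicated concentrations for 72 hr. Viability read by CellTiter-Glo luminescence; relative growth versus DMSO-treated control. IC50 from nonlinear log(inhibitor) versus response fit.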

Data set [15] has as its target T1, Protein cereblon/Bromodomain-containing protein 4. The data set can be described thus: Induction of CRBN-mediated BRD4 degradation in human 22RV1 cells in presence of JQ1 by immunoblotting analysis. Format: cell-based.

SMILES strings stand for the structures. Calls of active or inactive are those of the source. The calls are words filed in the database; no cut-off is given here.

T1 sequence (Q96SW2 whole entry, looked up, other chains not shown): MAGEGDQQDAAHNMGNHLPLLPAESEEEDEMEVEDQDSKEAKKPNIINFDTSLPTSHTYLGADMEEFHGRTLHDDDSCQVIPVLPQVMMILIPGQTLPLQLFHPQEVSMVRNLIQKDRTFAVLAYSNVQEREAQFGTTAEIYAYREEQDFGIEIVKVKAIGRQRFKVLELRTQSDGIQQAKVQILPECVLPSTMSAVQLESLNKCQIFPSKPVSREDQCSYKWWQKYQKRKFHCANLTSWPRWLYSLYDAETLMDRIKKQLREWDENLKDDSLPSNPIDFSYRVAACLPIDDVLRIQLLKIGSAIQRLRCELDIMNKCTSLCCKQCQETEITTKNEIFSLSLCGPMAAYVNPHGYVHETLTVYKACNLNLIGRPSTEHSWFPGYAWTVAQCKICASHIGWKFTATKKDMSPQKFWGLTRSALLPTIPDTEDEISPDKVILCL
Protein cereblon/Bromodomain-containing protein 2 (Homo sapiens), sequence (P25440 whole entry, looked up): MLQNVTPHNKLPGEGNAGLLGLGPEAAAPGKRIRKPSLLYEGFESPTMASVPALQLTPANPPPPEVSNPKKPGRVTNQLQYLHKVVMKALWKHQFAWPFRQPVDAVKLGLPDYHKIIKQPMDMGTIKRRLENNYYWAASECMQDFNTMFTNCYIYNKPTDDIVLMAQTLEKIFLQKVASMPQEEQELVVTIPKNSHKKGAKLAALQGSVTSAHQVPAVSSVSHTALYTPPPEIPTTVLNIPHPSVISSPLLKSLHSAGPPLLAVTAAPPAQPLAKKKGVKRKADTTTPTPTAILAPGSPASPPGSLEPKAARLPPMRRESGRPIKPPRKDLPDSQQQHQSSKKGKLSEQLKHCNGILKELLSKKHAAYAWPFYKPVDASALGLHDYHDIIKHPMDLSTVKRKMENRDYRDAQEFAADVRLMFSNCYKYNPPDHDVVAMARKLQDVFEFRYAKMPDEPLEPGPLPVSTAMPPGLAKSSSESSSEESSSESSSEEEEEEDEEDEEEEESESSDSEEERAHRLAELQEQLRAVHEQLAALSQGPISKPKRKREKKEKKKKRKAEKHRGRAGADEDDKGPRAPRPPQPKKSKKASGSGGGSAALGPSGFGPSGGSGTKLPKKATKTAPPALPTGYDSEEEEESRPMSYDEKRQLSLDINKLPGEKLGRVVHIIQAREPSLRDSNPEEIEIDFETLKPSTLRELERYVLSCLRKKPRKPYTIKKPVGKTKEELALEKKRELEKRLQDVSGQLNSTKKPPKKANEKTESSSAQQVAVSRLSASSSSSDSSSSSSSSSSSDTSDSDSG
Protein cereblon/Bromodomain-containing protein 2 (Homo sapiens), sequence (Q96SW2 whole entry, looked up): as the sequence (Q96SW2 whole entry, looked up, other chains not shown) above
Protein cereblon/Bromodomain-containing protein 3 (Homo sapiens), sequence (Q15059 2-726 limits assumed): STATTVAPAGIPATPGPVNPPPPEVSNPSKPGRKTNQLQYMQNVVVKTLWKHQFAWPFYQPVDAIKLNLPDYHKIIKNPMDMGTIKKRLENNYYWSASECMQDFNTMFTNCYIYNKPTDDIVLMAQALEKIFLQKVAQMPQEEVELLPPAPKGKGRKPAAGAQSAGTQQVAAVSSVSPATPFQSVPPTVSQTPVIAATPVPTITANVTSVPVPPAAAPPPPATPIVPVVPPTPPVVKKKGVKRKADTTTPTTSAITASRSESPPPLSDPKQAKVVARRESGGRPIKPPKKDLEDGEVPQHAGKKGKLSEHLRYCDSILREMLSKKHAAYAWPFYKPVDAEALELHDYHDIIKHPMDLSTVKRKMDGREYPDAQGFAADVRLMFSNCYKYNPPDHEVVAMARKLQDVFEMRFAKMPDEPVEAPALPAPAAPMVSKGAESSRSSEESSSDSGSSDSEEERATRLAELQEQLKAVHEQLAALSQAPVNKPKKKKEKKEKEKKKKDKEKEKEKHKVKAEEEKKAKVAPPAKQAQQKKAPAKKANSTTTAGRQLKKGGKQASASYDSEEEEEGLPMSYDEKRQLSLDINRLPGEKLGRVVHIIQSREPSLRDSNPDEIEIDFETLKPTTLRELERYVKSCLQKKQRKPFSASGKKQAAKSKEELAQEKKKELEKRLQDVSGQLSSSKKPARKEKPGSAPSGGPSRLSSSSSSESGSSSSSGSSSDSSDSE
Protein cereblon/Bromodomain-containing protein 3 (Homo sapiens), sequence (Q96SW2 whole entry partner): as the sequence (Q96SW2 whole entry, looked up, other chains not shown) above
Protein cereblon/Zinc finger protein Aiolos (Homo sapiens), sequence (Q96SW2 whole entry, looked up): as the sequence (Q96SW2 whole entry, looked up, other chains not shown) above
Protein cereblon/Zinc finger protein Aiolos (Homo sapiens), sequence (Q9UKT9 whole entry, looked up): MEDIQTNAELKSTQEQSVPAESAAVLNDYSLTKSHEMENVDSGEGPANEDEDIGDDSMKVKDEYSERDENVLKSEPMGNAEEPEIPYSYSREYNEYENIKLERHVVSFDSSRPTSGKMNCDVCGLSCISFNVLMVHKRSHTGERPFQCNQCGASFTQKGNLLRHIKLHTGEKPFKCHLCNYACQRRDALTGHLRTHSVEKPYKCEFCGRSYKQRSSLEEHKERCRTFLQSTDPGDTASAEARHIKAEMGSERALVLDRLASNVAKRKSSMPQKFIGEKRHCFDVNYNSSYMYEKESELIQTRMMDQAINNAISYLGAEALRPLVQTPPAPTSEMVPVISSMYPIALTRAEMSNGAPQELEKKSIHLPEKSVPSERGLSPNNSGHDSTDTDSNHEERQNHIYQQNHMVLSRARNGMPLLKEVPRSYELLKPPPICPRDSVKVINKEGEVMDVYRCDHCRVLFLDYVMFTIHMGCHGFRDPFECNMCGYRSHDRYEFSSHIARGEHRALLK

The CC50 is the concentration at which the toxic effect on the cells reaches its halfway point. A higher CC50 goes with lower toxicity to the cells. With `Nc1cccc2nnn(C3CCC(=O)NC3=O)c(=O)c12` (configuration not stated), the CC50 in data set [1] came to 39 nM. The Activity entry in data set [2] and in data set [3] was “Non-Toxic” in each case. For the same compound, in data set [4], the TGI entry is “Active”.

`Nc1cccc2c1C(=O)N(C1CCC(=O)NC1=O)C2=O` (configuration not stated) [POMALIDOMIDE]: the 50% cytotoxic concentration (CC50) in data set [1] stood at 35 nM.

As a reminder, the DC50 is the concentration at which degradation of the target reaches its halfway point. The low end stands for a more potent degrader, the high end for a less potent degrader. As to `Cc1sc2c(c1C)C(c1ccc(Cl)cc1)=N[C@@H](CC(=O)Nc1cccc(OCCOCCOCCNc3cccc4nnn(C5CCC(=O)NC5=O)c(=O)c34)c1)c1nnc(C)n1-2` (some centres not stated), the outcome in [5], in data set [7], in data set [8], in data set [11] and in data set [15] was inactive. For the same compound, the result in data set [6], in data set [9], in data set [12] and in [13] was Active. The same compound came in with a DC50 in data set [10] of 0.32 nM. For the same compound, the CC50 in data set [14] is 20.1 nM.

The compound `Cc1sc2c(c1C)C(c1ccc(Cl)cc1)=N[C@@H](CC(=O)Nc1ccc(OCCOCCOCCNc3cccc4nnn(C5CCC(=O)NC5=O)c(=O)c34)cc1)c1nnc(C)n1-2` (some centres not stated) registered a DC50 in [10] of 3.3 nM. In other words, the single-digit nanomolar range.

The record behind these values is ChEMBL document CHEMBL4400516, “A novel cereblon modulator for targeted protein degradation” (Eur J Med Chem, 2019).
